Results reported in ChEMBL document CHEMBL1121571, “Cytotoxic and antitumor properties of bleomycin and several of its metal complexes” (J Med Chem, 1980).

What was measured:
Assay type in all cases: functional, organism-based
Mus musculus [1] = species: Mus musculus; test: Tested for the thymidine uptake against blenoxane at 10 nm of drug/mg of cell protein in mice
Outline: (§1)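 Ehrlich ascites cells from a donor mouse, in fresh MEM at 5 × 10⁶ cells/mL, were exposed to drug for 60 min at 37 °C with gentle shaking. They were then washed once, resuspended in fresh MEM and given [³H]thymidine (final thymidine about 8.6 × 10⁻⁸ M) for 20 min. DNA synthesis was read as perchloric acid-precipitable label. Values are % of control ± SD over three trials.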

Mus musculus [2] = species: Mus musculus; test: Tested for the thymidine uptake against blenoxane at 40 nm of drug/mg of cell protein in mice; outline: as §1
Mus musculus [3] = species: Mus musculus; test: Tested for the thymidine uptake against blenoxane at 4 nm of drug/mg of cell protein in mice
Mus musculus [4] = species: Mus musculus; test: Tested for the thymidine uptake against blenoxane at 80 nm of drug/mg of cell protein in mice; outline: as §1
Mus musculus [5] = species: Mus musculus; test: Tested for the inhibition of DNA synthesis against blenoxane at 4 nm of drug/mg of cell protein in mice; set-up: scale not given: the % may be the effect or the level left
Outline: (§2)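 Culture-adapted Ehrlich cells were incubated 60 min with […] (4 nmol/mg cell protein) in the presence of serum. [³H]dThd incorporation into DNA was measured at the end of the 60 min. Values are expressed relative to untreated control.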

Mus musculus [6] = species: Mus musculus; test: Tested for the inhibition of DNA synthesis against blenoxane at 40 nm of drug/mg of cell protein in mice; set-up: scale not given: the % may be the effect or the level left; outline: as §1
Mus musculus [7] = species: Mus musculus; test: Tested for the inhibition of DNA synthesis against blenoxane at 80 nm of drug/mg of cell protein in mice; set-up: scale not given: the % may be the effect or the level left; outline: as §1
Mus musculus [8] = species: Mus musculus; test: Tested for the inhibition of DNA synthesis against blenoxane at 10 nm of drug/mg of cell protein in mice; set-up: scale not given: the % may be the effect or the level left; outline: as §1
Mus musculus [9] = species: Mus musculus; test: Tested for the thymidine uptake against cu-blenoxane at 40 nm of drug/mg of cell protein in mice; outline: as §1
Mus musculus [10] = species: Mus musculus; test: Tested for the inhibition of DNA synthesis against cu-blenoxane at 4 nm of drug/mg of cell protein in mice; set-up: scale not given: the % may be the effect or the level left; outline: as §2
Mus musculus [11] = species: Mus musculus; test: Tested for the thymidine uptake against cu-blenoxane at 10 nm of drug/mg of cell protein in mice; outline: as §1
Mus musculus [12] = species: Mus musculus; test: Tested for the inhibition of DNA synthesis against cu-blenoxane at 40 nm of drug/mg of cell protein in mice; set-up: scale not given: the % may be the effect or the level left; outline: as §1
Mus musculus [13] = species: Mus musculus; test: Tested for the thymidine uptake against cu-blenoxane at 80 nm of drug/mg of cell protein in mice; outline: as §1
Mus musculus [14] = species: Mus musculus; test: Tested for the thymidine uptake against cu-blenoxane at 4 nm of drug/mg of cell protein in mice
Mus musculus [15] = species: Mus musculus; test: Tested for the inhibition of DNA synthesis against cu-blenoxane at 10 nm of drug/mg of cell protein in mice; set-up: scale not given: the % may be the effect or the level left; outline: as §1
Mus musculus [16] = species: Mus musculus; test: Tested for the inhibition of DNA synthesis against cu-blenoxane at 80 nm of drug/mg of cell protein in mice; set-up: scale not given: the % may be the effect or the level left; outline: as §1

Row | Substance | Control (Mus musculus [1]) [%] | Control (Mus musculus [2]) [%] | Control (Mus musculus [3]) [%] | Control (Mus musculus [4]) [%] | Control (Mus musculus [5]) [%] | Control (Mus musculus [6]) [%] | Control (Mus musculus [7]) [%] | Control (Mus musculus [8]) [%] | Control (Mus musculus [9]) [%] | Control (Mus musculus [10]) [%] | Control (Mus musculus [11]) [%] | Control (Mus musculus [12]) [%] | Control (Mus musculus [13]) [%] | Control (Mus musculus [14]) [%] | Control (Mus musculus [15]) [%] | Control (Mus musculus [16]) [%]
1 | BLEOMYCIN | 79.1 | 69.8 | 86 | 61.9 | 67.9 | 56.4 | 40.1 | 66.1 |  |  |  |  |  |  |  | 
2 | cu-blenoxane |  |  |  |  |  |  |  |  | 71.2 | 86.8 | 83.5 | 55.3 | 68.4 | 94.9 | 61.5 | 51.3
